{"source": "ChEMBL document CHEMBL4354843", "about": "“Structure-Based Design of a Potent and Selective Covalent Inhibitor for SRC Kinase That Targets a P-Loop Cysteine” (J Med Chem, 2020)", "key": {"[1]": {"target": "Cyclin-dependent kinase-like 5 (Homo sapiens) (UniProt O76039)", "test": "Binding affinity to wild-type human partial length CDKL5 (M1 to S337 residues) expressed in mammalian expression system assessed as residual binding level at 1 uM by Kinomescan method relative to control"}, "[2]": {"target": "Mitogen-activated protein kinase kinase kinase kinase 2 (Homo sapiens) (UniProt Q12851)", "test": "Binding affinity to wild-type human partial length MAP4K2 (M1 to G318 residues) expressed in mammalian expression system assessed as residual binding level at 1 uM by Kinomescan method relative to control"}, "[3]": {"target": "Tyrosine-protein kinase receptor UFO (Homo sapiens) (UniProt P30530)", "test": "Binding affinity to wild-type human partial length AXL (R497 to Y821 residues) expressed in bacterial expression system assessed as residual binding level at 1 uM by Kinomescan method relative to control"}, "[4]": {"target": "Glycogen synthase kinase-3 alpha (Homo sapiens) (UniProt P49840)", "sequence (P49840 2-483 limits assumed)": "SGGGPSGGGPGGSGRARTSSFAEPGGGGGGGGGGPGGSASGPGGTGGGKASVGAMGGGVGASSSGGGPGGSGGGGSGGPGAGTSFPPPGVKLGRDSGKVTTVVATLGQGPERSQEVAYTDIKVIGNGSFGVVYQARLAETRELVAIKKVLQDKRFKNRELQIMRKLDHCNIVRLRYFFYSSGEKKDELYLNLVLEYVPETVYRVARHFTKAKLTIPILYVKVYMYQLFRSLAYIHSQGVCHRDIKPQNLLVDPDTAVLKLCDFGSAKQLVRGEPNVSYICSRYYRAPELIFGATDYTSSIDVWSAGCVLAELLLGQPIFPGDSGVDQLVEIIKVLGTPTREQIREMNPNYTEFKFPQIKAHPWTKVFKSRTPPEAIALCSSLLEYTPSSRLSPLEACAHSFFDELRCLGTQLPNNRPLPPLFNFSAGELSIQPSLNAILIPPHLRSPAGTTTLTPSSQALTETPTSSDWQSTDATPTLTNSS", "test": "Binding affinity to wild-type human full length GSK3A (M1 to S483 residues) expressed in bacterial expression system assessed as residual binding level at 1 uM by Kinomescan method relative to control", "how_it_was_run": "(§1)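 Active-site-directed KinomeScan competition binding panel covering 468 kinases, compound tested at 1 μM. Each readout is the kinase signal remaining with compound, expressed as a percentage of the DMSO control. […]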"}, "[5]": {"target": "Discoidin domain-containing receptor 2 (Homo sapiens) (UniProt Q16832)", "test": "Binding affinity to wild-type human partial length DDR2 (V555 to E855 residues) expressed in mammalian expression system assessed as residual binding level at 1 uM by Kinomescan method relative to control", "how_it_was_run": "(§2)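 Active-site-directed competition binding panel of 468 kinases (KinomeScan), compound at 1 μM. The read-out is kinase remaining bound, given as a percentage of the DMSO control. […]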"}, "[6]": {"target": "ALK tyrosine kinase receptor (Homo sapiens) (UniProt Q9UM73)", "sequence (Q9UM73 19-1620 limits assumed)": "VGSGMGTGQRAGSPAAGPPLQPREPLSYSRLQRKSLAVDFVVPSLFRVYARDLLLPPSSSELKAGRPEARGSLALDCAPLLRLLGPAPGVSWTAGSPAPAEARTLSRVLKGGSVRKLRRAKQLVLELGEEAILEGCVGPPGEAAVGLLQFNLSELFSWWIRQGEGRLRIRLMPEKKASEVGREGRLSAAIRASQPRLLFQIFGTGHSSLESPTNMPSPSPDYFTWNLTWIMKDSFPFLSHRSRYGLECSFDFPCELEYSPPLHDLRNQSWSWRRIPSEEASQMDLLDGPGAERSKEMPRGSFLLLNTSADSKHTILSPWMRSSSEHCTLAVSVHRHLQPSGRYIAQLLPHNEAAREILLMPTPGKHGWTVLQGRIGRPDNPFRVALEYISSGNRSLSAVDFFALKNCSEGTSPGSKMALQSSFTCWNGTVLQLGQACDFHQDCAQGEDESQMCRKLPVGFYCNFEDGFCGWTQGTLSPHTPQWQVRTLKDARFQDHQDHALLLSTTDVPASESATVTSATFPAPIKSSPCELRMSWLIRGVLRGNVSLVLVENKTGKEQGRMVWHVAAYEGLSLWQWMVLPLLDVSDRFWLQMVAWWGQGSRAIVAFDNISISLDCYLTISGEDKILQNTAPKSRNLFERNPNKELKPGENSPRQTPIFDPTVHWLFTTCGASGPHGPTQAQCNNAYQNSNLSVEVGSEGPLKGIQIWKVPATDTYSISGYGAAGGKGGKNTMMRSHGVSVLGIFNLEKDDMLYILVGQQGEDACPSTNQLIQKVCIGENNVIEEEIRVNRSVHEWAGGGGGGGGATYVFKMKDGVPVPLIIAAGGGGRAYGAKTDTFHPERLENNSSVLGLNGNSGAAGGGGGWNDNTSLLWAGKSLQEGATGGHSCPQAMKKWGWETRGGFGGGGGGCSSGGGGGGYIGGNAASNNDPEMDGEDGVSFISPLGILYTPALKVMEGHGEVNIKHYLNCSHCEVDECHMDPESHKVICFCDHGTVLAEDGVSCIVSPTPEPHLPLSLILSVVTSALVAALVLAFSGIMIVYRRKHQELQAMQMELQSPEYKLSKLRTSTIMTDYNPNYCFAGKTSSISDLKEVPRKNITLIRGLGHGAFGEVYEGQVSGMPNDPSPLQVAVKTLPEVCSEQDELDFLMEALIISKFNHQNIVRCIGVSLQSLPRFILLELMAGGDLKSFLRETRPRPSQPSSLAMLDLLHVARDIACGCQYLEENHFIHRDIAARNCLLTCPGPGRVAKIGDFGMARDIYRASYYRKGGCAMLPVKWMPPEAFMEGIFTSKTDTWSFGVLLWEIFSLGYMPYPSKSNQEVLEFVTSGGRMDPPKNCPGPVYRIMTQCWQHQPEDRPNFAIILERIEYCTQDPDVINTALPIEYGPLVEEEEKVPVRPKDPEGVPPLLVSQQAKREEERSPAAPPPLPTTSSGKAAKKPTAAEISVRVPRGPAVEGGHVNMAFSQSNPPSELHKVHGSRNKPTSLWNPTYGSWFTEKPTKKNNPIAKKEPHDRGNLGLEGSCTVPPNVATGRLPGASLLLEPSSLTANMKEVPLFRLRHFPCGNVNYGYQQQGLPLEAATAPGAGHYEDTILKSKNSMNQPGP", "test": "Binding affinity to wild-type human partial length ALK (I1088 to E1409 residues) expressed in mammalian expression system assessed as residual binding level at 1 uM by Kinomescan method relative to control"}, "[7]": {"target": "Calcium/calmodulin-dependent protein kinase kinase 2 (Homo sapiens) (UniProt Q96RR4)", "sequence (Q96RR4 2-588 limits assumed)": "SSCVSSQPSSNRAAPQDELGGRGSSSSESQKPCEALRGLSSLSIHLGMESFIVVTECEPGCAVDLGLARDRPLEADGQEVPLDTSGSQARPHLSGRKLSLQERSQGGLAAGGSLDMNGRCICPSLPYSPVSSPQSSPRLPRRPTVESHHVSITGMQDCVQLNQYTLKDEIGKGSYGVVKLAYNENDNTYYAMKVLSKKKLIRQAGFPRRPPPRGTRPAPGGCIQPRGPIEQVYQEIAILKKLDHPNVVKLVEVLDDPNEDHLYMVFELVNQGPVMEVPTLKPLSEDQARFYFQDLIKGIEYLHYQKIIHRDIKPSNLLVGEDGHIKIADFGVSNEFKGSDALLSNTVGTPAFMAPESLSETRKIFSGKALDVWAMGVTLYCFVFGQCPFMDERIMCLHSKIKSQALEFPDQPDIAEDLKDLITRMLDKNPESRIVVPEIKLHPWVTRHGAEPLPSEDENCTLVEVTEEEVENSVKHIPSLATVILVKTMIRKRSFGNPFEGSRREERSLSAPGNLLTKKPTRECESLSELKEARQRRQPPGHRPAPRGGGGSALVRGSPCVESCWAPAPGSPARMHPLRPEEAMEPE", "test": "Binding affinity to wild-type human partial length CAMKK2 (D65 to V471 residues) expressed in bacterial expression system assessed as residual binding level at 1 uM by Kinomescan method relative to control"}, "[8]": {"target": "Mitogen-activated protein kinase kinase kinase 10 (Homo sapiens) (UniProt Q02779)", "test": "Binding affinity to wild-type human partial length MLK2 (V52 to W380 residues) expressed in bacterial expression system assessed as residual binding level at 1 uM by Kinomescan method relative to control"}, "[9]": {"target": "Serine/threonine-protein kinase Nek9 (Homo sapiens) (UniProt Q8TD19)", "sequence (Q8TD19 whole entry, the tested form may be a part)": "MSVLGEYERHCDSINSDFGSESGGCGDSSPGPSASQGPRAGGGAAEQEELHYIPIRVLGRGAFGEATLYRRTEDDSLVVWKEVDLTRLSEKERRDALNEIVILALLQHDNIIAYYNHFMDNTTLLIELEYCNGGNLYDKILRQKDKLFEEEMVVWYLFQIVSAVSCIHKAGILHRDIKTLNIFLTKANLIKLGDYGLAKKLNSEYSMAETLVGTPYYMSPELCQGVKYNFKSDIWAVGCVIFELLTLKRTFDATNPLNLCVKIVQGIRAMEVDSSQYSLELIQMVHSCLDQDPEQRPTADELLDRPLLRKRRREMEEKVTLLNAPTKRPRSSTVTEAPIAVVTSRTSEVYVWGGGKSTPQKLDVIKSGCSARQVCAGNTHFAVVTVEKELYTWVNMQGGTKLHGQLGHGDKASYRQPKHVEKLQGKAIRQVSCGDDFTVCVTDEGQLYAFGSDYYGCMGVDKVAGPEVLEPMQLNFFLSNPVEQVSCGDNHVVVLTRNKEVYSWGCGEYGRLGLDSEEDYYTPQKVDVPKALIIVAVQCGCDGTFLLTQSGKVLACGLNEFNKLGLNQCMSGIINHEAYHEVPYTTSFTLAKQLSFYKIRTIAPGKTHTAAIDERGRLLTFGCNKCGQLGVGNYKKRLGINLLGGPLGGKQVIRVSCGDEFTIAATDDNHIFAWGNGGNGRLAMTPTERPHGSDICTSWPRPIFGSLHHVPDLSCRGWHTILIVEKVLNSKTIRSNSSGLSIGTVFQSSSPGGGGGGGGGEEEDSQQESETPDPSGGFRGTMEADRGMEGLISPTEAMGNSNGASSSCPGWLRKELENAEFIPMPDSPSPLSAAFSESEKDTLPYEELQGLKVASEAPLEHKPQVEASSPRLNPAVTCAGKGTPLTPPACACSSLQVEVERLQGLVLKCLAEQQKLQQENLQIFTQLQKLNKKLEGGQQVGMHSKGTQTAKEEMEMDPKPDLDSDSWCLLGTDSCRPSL", "test": "Binding affinity to wild-type human partial length NEK9 (P32 to R328 residues) expressed in bacterial expression system assessed as residual binding level at 1 uM by Kinomescan method relative to control"}, "[10]": {"target": "Tyrosine-protein kinase HCK (Homo sapiens, UniProt P08631)", "test": "Binding affinity to wild-type human full length HCK (M22 to P526 residues) expressed in bacterial expression system assessed as residual binding level at 1 uM by Kinomescan method relative to control", "how_it_was_run": "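KinomeScan, an active site-directed competition binding panel of 468 kinases. The test compound was at 1 μM. The readout is remaining kinase binding as a percentage of the DMSO control. Scores above 35% were treated as weak binding and not listed.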"}, "[11]": {"target": "Mitogen-activated protein kinase kinase kinase 15 (Homo sapiens) (UniProt Q6ZN16)", "test": "Binding affinity to wild-type human partial length MAP3K15 (T625 to L932 residues) expressed in mammalian expression system assessed as residual binding level at 1 uM by Kinomescan method relative to control", "how_it_was_run": "as §2"}, "[12]": {"target": "Activin receptor type-2B (Homo sapiens) (UniProt Q13705)", "sequence (Q13705 whole entry, the tested form may be a part)": "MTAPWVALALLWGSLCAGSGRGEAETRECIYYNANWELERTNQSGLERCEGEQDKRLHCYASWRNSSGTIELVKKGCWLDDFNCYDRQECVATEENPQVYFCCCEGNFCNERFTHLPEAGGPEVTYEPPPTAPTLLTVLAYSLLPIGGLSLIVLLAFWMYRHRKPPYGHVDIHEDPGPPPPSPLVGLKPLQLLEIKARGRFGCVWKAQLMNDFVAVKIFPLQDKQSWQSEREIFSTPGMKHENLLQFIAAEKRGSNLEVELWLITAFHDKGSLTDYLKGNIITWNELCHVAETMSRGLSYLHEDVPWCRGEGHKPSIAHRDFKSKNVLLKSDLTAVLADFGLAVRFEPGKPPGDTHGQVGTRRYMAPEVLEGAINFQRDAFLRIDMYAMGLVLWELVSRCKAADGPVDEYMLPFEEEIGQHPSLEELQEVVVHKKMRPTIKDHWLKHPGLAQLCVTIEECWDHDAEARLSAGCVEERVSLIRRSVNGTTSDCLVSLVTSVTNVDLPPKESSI", "test": "Binding affinity to wild-type human ACVR2B (H169 to D504 residues) expressed in bacterial expression system assessed as residual binding level at 1 uM by Kinomescan method relative to control", "how_it_was_run": "as §1"}, "[13]": {"target": "Vascular endothelial growth factor receptor 1 (Homo sapiens) (UniProt P17948)", "test": "Binding affinity to wild-type human partial length FLT1 (R781 to F1239 residues) expressed in bacterial expression system assessed as residual binding level at 1 uM by Kinomescan method relative to control"}, "[14]": {"target": "Cyclin-dependent kinase-like 3 (Homo sapiens) (UniProt Q8IVW4)", "sequence (Q8IVW4 whole entry, looked up, the tested form may be a part)": "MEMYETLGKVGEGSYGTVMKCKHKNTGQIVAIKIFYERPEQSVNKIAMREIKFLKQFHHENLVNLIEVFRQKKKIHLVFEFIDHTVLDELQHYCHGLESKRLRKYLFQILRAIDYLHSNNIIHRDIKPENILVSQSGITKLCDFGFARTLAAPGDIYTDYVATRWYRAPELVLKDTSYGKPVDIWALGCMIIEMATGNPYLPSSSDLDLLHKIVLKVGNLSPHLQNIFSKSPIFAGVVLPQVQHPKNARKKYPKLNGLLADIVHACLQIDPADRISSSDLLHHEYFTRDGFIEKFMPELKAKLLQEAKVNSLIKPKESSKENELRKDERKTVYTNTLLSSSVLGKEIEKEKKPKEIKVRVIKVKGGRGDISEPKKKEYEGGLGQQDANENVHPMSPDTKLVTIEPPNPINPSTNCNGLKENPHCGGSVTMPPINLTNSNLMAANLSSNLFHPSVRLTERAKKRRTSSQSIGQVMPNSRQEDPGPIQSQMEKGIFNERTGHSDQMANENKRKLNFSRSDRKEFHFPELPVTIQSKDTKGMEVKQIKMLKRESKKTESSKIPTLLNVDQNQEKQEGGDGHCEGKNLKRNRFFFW", "test": "Binding affinity to wild-type human partial length CDKL3 (M1 to D327 residues) expressed in bacterial expression system assessed as residual binding level at 1 uM by Kinomescan method relative to control"}, "[15]": {"target": "Serine/threonine-protein kinase TAO3 (Homo sapiens) (UniProt Q9H2K8)", "test": "Binding affinity to wild-type human partial length TAOK3 (M1 to T316 residues) expressed in mammalian expression system assessed as residual binding level at 1 uM by Kinomescan method relative to control"}, "[16]": {"target": "Dual specificity tyrosine-phosphorylation-regulated kinase 1B (Homo sapiens) (UniProt Q9Y463)", "test": "Binding affinity to wild-type human full length DYRK1B (M1 to S629 residues) expressed in bacterial expression system assessed as residual binding level at 1 uM by Kinomescan method relative to control", "how_it_was_run": "as §1"}, "[17]": {"target": "Macrophage colony-stimulating factor 1 receptor (Homo sapiens) (UniProt P07333)", "test": "Binding affinity to wild-type human partial length autoinhibited CSF1R (Y538 to S939 residues) expressed in mammalian expression system assessed as residual binding level at 1 uM by Kinomescan method relative to control", "how_it_was_run": "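Active site-directed competition binding panel (KinomeScan, 468 kinases). Test compound at 1 μM. Read-out is kinase binding remaining versus DMSO control, expressed as percent of control. Scores above 35% are treated as weak binding.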"}, "[18]": {"target": "Tyrosine-protein kinase SYK (Homo sapiens) (UniProt P43405)", "test": "Binding affinity to wild-type human partial length SYK (D354 to N635 residues) expressed in bacterial expression system assessed as residual binding level at 1 uM by Kinomescan method relative to control"}, "[19]": {"target": "Serine/threonine-protein kinase Nek6 (Homo sapiens) (UniProt Q9HC98)", "sequence (Q9HC98 whole entry, the tested form may be a part)": "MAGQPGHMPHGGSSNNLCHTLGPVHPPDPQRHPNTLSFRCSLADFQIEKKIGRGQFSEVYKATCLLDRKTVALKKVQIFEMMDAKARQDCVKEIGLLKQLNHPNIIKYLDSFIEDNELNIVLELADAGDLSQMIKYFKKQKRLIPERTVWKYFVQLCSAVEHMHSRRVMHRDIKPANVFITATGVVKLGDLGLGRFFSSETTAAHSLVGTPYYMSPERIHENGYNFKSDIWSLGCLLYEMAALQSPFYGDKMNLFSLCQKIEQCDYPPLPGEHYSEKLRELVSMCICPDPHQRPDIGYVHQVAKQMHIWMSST", "test": "Binding affinity to wild-type human full length NEK6 (M8 to T313 residues) expressed in bacterial expression system assessed as residual binding level at 1 uM by Kinomescan method relative to control", "how_it_was_run": "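Active-site-directed competition binding panel (KinomeScan) covering 468 kinases. Test agent was screened at 1 μM. The read-out is the remaining kinase signal expressed relative to a DMSO control. Scores above 35%, taken as weak binding, were not reported.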"}, "[20]": {"target": "Fibroblast growth factor receptor 1 (Homo sapiens, UniProt P11362)", "test": "Inhibition of recombinant human His-tagged FGFR1 (308 to 731 residues) expressed in baculovirus expression system using tyrosine-4 peptide as substrate incubated for 1 hr by Z'-LYTE assay"}, "[21]": {"target": "Serine/threonine-protein kinase haspin (Homo sapiens) (UniProt Q8TF76)", "test": "Binding affinity to wild-type human partial length HASPIN (I452 to K798 residues) expressed in mammalian expression system assessed as residual binding level at 1 uM by Kinomescan method relative to control"}}, "data": [{"smiles": "C=CC(=O)Nc1ccccc1Nc1nc(Nc2ccc(N3CCN(C)CC3)cc2)ncc1C(=O)Nc1c(C)cccc1Cl", "values": [{"measurement": "Activity", "setting": "[1]", "value": 100, "unit": "%"}, {"measurement": "Activity", "setting": "[2]", "value": 100, "unit": "%"}, {"measurement": "Activity", "setting": "[3]", "value": 100, "unit": "%"}, {"measurement": "Activity", "setting": "[4]", "value": 100, "unit": "%"}, {"measurement": "Activity", "setting": "[5]", "value": 26, "unit": "%"}, {"measurement": "Activity", "setting": "[6]", "value": 100, "unit": "%"}, {"measurement": "Activity", "setting": "[7]", "value": 100, "unit": "%"}, {"measurement": "Activity", "setting": "[8]", "value": 100, "unit": "%"}, {"measurement": "Activity", "setting": "[9]", "value": 100, "unit": "%"}, {"measurement": "Activity", "setting": "[10]", "value": 0.8, "unit": "%"}, {"measurement": "Activity", "setting": "[11]", "value": 80, "unit": "%"}, {"measurement": "Activity", "setting": "[12]", "value": 100, "unit": "%"}, {"measurement": "Activity", "setting": "[13]", "value": 100, "unit": "%"}, {"measurement": "Activity", "setting": "[14]", "value": 100, "unit": "%"}, {"measurement": "Activity", "setting": "[15]", "value": 100, "unit": "%"}, {"measurement": "Activity", "setting": "[16]", "value": 74, "unit": "%"}, {"measurement": "Activity", "setting": "[17]", "value": 79, "unit": "%"}, {"measurement": "Activity", "setting": "[18]", "value": 100, "unit": "%"}, {"measurement": "Activity", "setting": "[19]", "value": 100, "unit": "%"}, {"measurement": "IC50", "setting": "[20]", "value": 8.34, "unit": "µM"}, {"measurement": "Activity", "setting": "[21]", "value": 100, "unit": "%"}]}]}
